Assay results: ChEMBL document CHEMBL1147082 (Proc Natl Acad Sci U S A, 2007)
The source made the active and inactive calls. No cut-off for these calls is given here.

Legend:
[1] = tested on: Mus musculus; assay: Toxicity in Swiss-Webster mouse assessed as decrease in bone formation at 30 mg/kg after 28 days; assay type: organism-based; parameters: dose 30 mg/kg; conditions: in vivo, 672 h
In short: (§1)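 Male Swiss–Webster mice, three months old, singly housed on standard chow, dosed orally for 28 days (vehicle; 3, 10, 30 mg/kg). Alizarin red 30 mg/kg s.c. at baseline DXA and calcein 15 mg/kg s.c. at final DXA for labeling. Tibial cortical histomorphometry under epifluorescence. Periosteal BFR = double-labeled surface × MAR/periosteal perimeter.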

[2] = species: Mus musculus; assay: Toxicity in Swiss-Webster mouse assessed as increase in body fat after 28 days relative to control; assay type: organism-based; conditions: in vivo, 672 h
In short: (§2)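 Male Swiss–Webster mice, three months old, singly housed, 12-h light cycle, chow ad libitum. Oral treatment for 28 days with vehicle or 3, 10, 30 mg/kg. Percentage body fat measured by DEXA, compared against vehicle controls.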

[3] = molecular target: T1, Androgen receptor (Homo sapiens, UniProt P10275); assay: Binding affinity to human recombinant androgen receptor expressed in SF9 cells
T1 sequence (P10275 whole entry): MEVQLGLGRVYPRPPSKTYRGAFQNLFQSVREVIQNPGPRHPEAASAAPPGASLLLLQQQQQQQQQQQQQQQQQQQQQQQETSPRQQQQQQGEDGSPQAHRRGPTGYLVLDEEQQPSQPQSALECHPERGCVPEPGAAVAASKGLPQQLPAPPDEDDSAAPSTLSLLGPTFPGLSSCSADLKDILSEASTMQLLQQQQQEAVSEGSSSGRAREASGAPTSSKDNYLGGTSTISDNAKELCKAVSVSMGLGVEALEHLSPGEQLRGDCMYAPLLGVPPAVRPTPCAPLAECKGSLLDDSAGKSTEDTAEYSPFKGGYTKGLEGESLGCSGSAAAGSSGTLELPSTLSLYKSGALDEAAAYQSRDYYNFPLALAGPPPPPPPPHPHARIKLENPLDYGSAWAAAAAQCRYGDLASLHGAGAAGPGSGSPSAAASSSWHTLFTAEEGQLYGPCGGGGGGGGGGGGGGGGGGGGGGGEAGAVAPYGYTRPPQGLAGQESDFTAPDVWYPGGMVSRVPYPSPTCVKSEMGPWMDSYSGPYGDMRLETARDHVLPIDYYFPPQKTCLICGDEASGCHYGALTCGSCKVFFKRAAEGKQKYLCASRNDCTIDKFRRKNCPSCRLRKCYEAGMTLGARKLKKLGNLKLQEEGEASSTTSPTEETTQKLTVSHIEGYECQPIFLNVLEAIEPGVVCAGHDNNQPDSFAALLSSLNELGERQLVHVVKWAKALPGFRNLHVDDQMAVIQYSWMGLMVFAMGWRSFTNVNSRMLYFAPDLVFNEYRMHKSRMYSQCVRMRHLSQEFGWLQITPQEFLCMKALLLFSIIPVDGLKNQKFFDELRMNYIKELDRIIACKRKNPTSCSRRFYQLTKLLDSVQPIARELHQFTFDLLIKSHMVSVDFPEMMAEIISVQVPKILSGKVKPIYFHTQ
In short: (§3)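 Receptor source: extracts of SF-9 insect cells infected with recombinant baculovirus expressing the indicated receptor. Affinity was measured in a labeled-hormone binding assay.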

[4] = molecular target: T2, Progesterone receptor (Homo sapiens, UniProt P06401); assay: Binding affinity to human recombinant progesterone-A receptor expressed in SF9 cells; in short: as §3
T2 sequence (P06401 whole entry): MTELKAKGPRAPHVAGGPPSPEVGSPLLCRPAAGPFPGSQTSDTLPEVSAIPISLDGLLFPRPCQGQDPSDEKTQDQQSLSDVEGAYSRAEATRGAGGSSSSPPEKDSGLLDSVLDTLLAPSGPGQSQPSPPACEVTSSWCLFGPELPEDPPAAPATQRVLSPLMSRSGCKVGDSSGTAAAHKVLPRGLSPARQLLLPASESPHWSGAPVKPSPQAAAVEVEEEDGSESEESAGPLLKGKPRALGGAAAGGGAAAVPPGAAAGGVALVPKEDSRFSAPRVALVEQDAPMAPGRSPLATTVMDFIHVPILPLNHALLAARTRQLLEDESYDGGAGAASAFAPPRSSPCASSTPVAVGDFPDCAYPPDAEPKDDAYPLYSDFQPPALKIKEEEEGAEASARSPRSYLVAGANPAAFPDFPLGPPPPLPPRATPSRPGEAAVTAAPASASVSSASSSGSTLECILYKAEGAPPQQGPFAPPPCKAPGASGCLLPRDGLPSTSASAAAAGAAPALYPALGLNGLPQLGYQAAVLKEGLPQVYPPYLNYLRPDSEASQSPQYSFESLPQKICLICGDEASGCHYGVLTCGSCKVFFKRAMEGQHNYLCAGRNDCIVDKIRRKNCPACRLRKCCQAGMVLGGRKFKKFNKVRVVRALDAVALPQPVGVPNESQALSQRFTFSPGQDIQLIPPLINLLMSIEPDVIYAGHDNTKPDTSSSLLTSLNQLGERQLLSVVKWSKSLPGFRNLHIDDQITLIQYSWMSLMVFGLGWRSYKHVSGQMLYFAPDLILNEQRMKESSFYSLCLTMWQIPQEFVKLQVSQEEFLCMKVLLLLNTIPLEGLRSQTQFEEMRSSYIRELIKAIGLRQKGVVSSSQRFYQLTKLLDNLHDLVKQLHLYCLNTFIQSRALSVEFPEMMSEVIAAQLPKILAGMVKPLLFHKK

[5] = tested on: Mus musculus; assay: Inhibition of collagen-induced arthritis in DBA/1 mouse at less than 3 mg/kg, po after 15 days; assay type: functional, organism-based; parameters: dose 3 mg/kg
In short: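 Female DBA/1 mice, 6–8 weeks old, acclimatized 10 days. Bovine type II collagen (stored at 4 mg/ml in 0.01 M acetic acid) with complete Freund's adjuvant given intradermally at tail base on days 1 and 7. Daily oral gavage days 17–31 (15 days). Limbs scored 0–4 for clinical arthritis signs; 10 mice/group. One-way ANOVA with Fisher's LSD, P < 0.05.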

[6] = molecular target: T3, Glucocorticoid receptor (Homo sapiens) (UniProt P04150); conditions: CV-1
T3 sequence (whole entry): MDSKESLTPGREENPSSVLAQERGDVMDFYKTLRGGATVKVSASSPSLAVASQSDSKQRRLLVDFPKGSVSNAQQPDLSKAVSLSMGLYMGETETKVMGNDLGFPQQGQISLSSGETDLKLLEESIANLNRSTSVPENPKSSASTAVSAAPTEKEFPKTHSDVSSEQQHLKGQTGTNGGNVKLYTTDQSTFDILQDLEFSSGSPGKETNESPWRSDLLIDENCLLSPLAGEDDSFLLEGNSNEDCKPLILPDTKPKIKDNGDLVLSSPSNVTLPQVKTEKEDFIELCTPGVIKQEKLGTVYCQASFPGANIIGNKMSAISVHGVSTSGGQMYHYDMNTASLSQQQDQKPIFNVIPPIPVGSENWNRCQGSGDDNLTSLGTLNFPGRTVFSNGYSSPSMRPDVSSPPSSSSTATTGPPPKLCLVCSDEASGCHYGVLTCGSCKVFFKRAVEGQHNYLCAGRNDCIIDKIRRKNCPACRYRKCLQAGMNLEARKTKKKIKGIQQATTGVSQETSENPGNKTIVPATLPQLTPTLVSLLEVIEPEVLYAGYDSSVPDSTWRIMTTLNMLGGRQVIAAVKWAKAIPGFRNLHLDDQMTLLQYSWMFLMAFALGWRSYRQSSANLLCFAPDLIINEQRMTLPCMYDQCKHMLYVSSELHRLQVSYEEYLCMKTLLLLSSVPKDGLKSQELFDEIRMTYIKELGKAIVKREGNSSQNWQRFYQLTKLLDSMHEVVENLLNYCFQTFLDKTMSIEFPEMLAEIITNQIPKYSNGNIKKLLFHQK

[7] = molecular target: T4, Glucocorticoid receptor (Rattus norvegicus) (UniProt P06536); assay: Activity at endogenous glucocorticoid receptor in rat H42E liver cells assessed as increase in transcriptional activation of pyruvate dehydrogenase kinase at 0.1 uM after 24 hrs by RT-PCR; assay type: cell-based
T4 sequence (whole entry): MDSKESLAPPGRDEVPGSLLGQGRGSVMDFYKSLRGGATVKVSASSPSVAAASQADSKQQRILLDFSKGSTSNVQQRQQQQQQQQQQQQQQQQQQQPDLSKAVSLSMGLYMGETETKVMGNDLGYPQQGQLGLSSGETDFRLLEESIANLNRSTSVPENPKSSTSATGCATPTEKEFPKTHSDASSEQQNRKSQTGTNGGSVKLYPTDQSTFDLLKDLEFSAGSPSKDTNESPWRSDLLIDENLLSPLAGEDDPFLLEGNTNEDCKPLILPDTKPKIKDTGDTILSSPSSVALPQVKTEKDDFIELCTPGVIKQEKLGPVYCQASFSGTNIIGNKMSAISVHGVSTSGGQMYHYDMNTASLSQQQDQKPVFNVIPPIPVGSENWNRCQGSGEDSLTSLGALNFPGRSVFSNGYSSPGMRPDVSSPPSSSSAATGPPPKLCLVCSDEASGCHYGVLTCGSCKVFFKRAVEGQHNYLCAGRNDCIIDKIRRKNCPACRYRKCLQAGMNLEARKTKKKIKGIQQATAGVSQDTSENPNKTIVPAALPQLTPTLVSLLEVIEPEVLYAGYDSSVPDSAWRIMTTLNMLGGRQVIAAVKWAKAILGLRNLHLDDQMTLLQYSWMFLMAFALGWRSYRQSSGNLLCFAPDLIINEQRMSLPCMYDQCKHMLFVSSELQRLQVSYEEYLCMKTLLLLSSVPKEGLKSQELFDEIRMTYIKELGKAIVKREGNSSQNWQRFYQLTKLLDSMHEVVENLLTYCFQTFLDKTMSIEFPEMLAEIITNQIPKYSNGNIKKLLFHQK
In short: (§4)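 H4IIE rat liver cells (endogenous GR) kept in 10% FBS, seeded overnight at 3.5 × 10^5 cells/well, then given vehicle or compound in 10% dextran/charcoal-treated FBS for 24 h. RNA extracted, first-strand cDNA made, real-time PCR run (40 cycles). Target signal divided by 36B4 control gene. Triplicate biological samples and triplicate assays per dose; one-way ANOVA with Dunnett's method.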

[8] = tested on: Mus musculus; assay: Toxicity in Swiss-Webster mouse assessed as decrease in bone formation at 3 mg/kg after 28 days; assay type: organism-based; parameters: dose 3 mg/kg; conditions: in vivo, 672 h; in short: as §1
[9] = tested on: Mus musculus; assay: Toxicity in Swiss-Webster mouse assessed as decrease in bone formation at 10 mg/kg after 28 days; assay type: organism-based; parameters: dose 10 mg/kg; conditions: in vivo, 672 h; in short: as §1
[10] = tested on: Mus musculus; assay: Toxicity in Swiss-Webster mouse assessed as increase in body fat at 10 mg/kg after 28 days; assay type: organism-based; parameters: dose 10 mg/kg; conditions: in vivo, 672 h; in short: as §2
[11] = molecular target: T4, Glucocorticoid receptor (Rattus norvegicus); assay: Activity at endogenous glucocorticoid receptor in rat H42E liver cells assessed as increase in transcriptional activation of phosphoenol pyruvate carboxykinase at 0.01 uM after 24 hrs by RT-PCR; assay type: cell-based; in short: as §4
[12] = tested on: Mus musculus; assay: Toxicity in Swiss-Webster mouse assessed as increase in body fat at 30 mg/kg after 28 days; assay type: organism-based; parameters: dose 30 mg/kg; conditions: in vivo, 672 h; in short: as §2

Ki [3] [µM] | Ki [4] [µM] | ED50 [6] [µM] | Activity [7] | Activity [11] | Compound | Activity [1] | Activity [2] | Activity [5] | Activity [8] | Activity [9] | Activity [10] | Activity [12]
0.91 | 0.866 |  |  |  | COc1c(O)ccc2c1-c1ccc3c(c1/C(=C/c1cccc(C)c1F)O2)C(C)=CC(C)(C)N3 | Toxic | Toxic | Active |  |  |  | 
 |  | 0.0001 |  |  | C[C@@H]1C[C@H]2[C@@H]3CCC4=CC(=O)C=C[C@]4(C)[C@@]3(F)[C@@H](O)C[C@]2(C)[C@@]1(O)C(=O)CO |  |  |  |  |  |  | 
 |  | 0.004 | Active | Active | C[C@]12C=CC(=O)C=C1CC[C@@H]1[C@@H]2[C@@H](O)C[C@@]2(C)[C@H]1CC[C@]2(O)C(=O)CO [PREDNISOLONE] | Toxic |  | Active | Toxic | Toxic | Toxic | Toxic
